From ChEMBL document CHEMBL3244081, “Potential antitumor agents. 31. Quantitative structure-activity relationships for the antileukemic bis(guanylhydrazones)” (1979)

What was measured:
[1] = Binding affinity to DNA (unknown origin) assessed as decrease in velocity of L1210 DNA-dependent DNA polymerase reaction
[2] = tested on: L1210; test: Anti-leukemic activity against mouse L1210 cells allografted in ip dosed DBA2 mouse assessed as optimum drug dose required for the effect administered qd for 1 to 4 days; format: functional
[3] = Displacement of ethidium from poly[d(G-C)]-poly[d(G-C)] DNA (unknown origin) by fluorimetric assay
Method in brief: (§1)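 Relative binding to the synthetic duplex polymers was measured as fluorimetric displacement of bound ethidium, following the method of the earlier studies. Compounds were made up as 2 mM aqueous stock solutions, either from weighed salts or, where material was scarce, with the concentration set from published UV absorbance data before final dilution.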

[4] = Displacement of ethidium from poly[d(A-T)]-poly[d(A-T)] DNA (unknown origin) by fluorimetric assay; method in brief: as §1
[5] = tested on: L1210; test: Anti-leukemic activity against mouse L1210 cells allografted in ip dosed DBA2 mouse assessed as increase in host lifespan administered qd for 1 to 4 days; format: functional

Row | SMILES | logIC50 [1] | log optimum dose [2] | C50 [3] | C50 [4] | log(activity) [5]
1 | CC(=N\NC(=N)N)/C(C)=N/NC(=N)N | 2.7 | 2.18 | 51 µM | 14 µM | <1.4
2 | C/C(=N\NC(=N)N)c1ccc(NC(=N)Nc2ccc(/C(C)=N/NC(=N)N)cc2)cc1 | 1.6 | 0.7 | 0.2 µM | 0.08 µM | 1.82
3 | C/C(=N\NC(=N)N)c1cccc(NC(=O)Nc2cccc(/C(C)=N/NC(=N)N)c2)c1 | 1.6 | 1.48 | 1.6 µM | 0.42 µM | 2.1
4 | CC(/C=N/N(C)C(=N)N)=N\N(C)C(=N)N | > 3 | 2.18 | 379 µM | 103 µM | <1.4
5 | N=C(N)N/N=C/C/C=N/NC(=N)N | > 3 | 2.3 | – | – | <1.4
6 | N=C(N)N/N=C/c1ccc(NC(=O)Nc2ccc(/C=N/NC(=N)N)cc2)cc1 | 1.95 | 1.48 | 0.69 µM | 0.3 µM | 2.08
7 | N=C(N)NCCCCCCCCCCNC(=N)N [SYNTHALIN] | > 3 | 0.6 | 191 µM | 127 µM | 2.11
8 | N=C(N)NN=C1C=CC(=NNC(=N)N)C=C1 | 2.85 | 1.88 | 200 µM | 22 µM | <1.4
9 | Cl.N=C(N)N/N=C/c1ccc(-c2ccc(/C=N/NC(=N)N)cc2)cc1 | 1.6 | 1.3 | 1 µM | 0.14 µM | 1.63
10 | Cl.N=C(N)N/N=C/c1ccc(/C=N/NC(=N)N)cc1 | 1.9 | 1.6 | 7.6 µM | 2.9 µM | 1.84
11 | CCC(/C=N/NC(=N)N)=N\NC(=N)N.Cl | 2.87 | 2 | 248 µM | 112 µM | <1.4
12 | C/C(=N\NC(=N)N)c1ccc(NC(=S)Nc2ccc(/C(C)=N/NC(=N)N)cc2)cc1 | 2.11 | 1.4 | 3.4 µM | 1.2 µM | 1.97
13 | C/C(=N\NC(=N)N)c1ccc(NC(=O)Nc2ccc(/C(C)=N/NC(=N)N)cc2)cc1 | 1.95 | 1.4 | 1.3 µM | 0.43 µM | 2.47
14 | CC(/C=N/NC(=N)N)=N\NC(=N)N [MITOGUAZONE] | 2.85 | 1.7 | 128 µM | 34 µM | 2
15 | N=C(N)c1ccc(/C=C/c2ccc(C(=N)N)cc2O)cc1 [HYDROXYSTILBAMIDINE] | 1.6 | 1.87 | 6.7 µM | 1.2 µM | 1.85
16 | N=C(N)N/N=C/CCC/C=N/NC(=N)N | > 3 | 1.87 | 81 µM | 70 µM | <1.4
17 | CNC(=N)N/N=C/C(C)=N/NC(=N)NC | 2.81 | 2.3 | 111 µM | 27 µM | <1.4
